The test system of test [1] is 4T1. The test is described as follows: Cytotoxicity against mouse 4T1 cells after 72 hrs by MTT assay. The test is classed as functional, cell-based. The conditions noted are these: Mus musculus, 4T1, 72 h. Put shortly:
(§1)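 Compounds dissolved in DMSO; cells seeded at 5 × 10^3 per well and treated after adherence with a range of concentrations for 72 h, with DMSO as negative control. MTT was added for 4 h at 37 °C in the dark, formazan dissolved in DMSO, and absorbance read. IC50 (μM) was calculated as the mean of three independent experiments.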
In general terms: Tetrazolium assays rely on reduction of a dye to a coloured formazan, in cell work by metabolically active cells.

Test [2] deals with HCT-116. The test is described as follows: Cytotoxicity against human HCT116 cells after 72 hrs by MTT assay. It counts as functional, cell-based. The conditions noted are these: Homo sapiens, HCT-116, 72 h. In outline: as §1
For test [3], the system named is A549. The test can be described thus: Cytotoxicity against human A549 cells after 72 hrs by MTT assay. It counts as functional, cell-based. The conditions noted are these: A549, 72 h. Put shortly:
as §1

Test [4] has as its system CT26. The test is described as follows: Cytotoxicity against mouse CT26 cells after 72 hrs by MTT assay. The test is classed as functional, cell-based. The conditions noted are these: Mus musculus, CT26, 72 h. Put shortly:
as §1

Test [5] has as its system PC-3. The test is described as follows: Cytotoxicity against human PC3 cells after 72 hrs by MTT assay. The settings on record: Homo sapiens, PC-3, 72 h. It counts as functional, cell-based. In outline: as §1
Test [6] concerns MCF-7 (Homo sapiens). The test can be described thus: Cytotoxicity against human MCF-7 cells after 72 hrs by MTT assay. The conditions noted are these: MCF-7, 72 h.
Test [7] concerns MDA-MB-435. The test can be described thus: Cytotoxicity against human MDA-MB-435 cells after 72 hrs by MTT assay. The test is classed as functional, cell-based. The conditions noted are these: Homo sapiens, MDA-MB-435, 72 h. In outline:
as §1

The test system of test [8] is MCF7. The test can be described thus: Cytotoxicity against human MCF7 cells after 72 hrs by MTT assay. The test is classed as functional, cell-based. The conditions noted are these: Homo sapiens, MCF7, 72 h. In outline: as §1
The test system of test [9] is B16-F10. The test can be described thus: Cytotoxicity against mouse B16F10 cells after 72 hrs by MTT assay. It counts as functional, cell-based. The settings on record: Mus musculus, B16-F10, 72 h. Put shortly:
as §1

Drawing on ChEMBL document CHEMBL1212914, “A novel water-soluble gossypol derivative increases chemotherapeutic sensitivity and promotes growth inhibition in colon cancer” (J Med Chem, 2010), this text covers IC50 for four compounds.

As for `Cc1cc2c(C(C)C)c(O)c(O)c(/C=N/[C@@H](Cc3ccccc3)C(=O)O)c2c(O)c1-c1c(C)cc2c(C(C)C)c(O)c(O)c(/C=N/[C@@H](Cc3ccccc3)C(=O)O)c2c1O`, the IC50 in test [1] was more than 40 µM; in test [2], more than 40 µM; in test [3], 5.38 µM; in test [4] it was 7.36 µM; in test [5], 28.4 µM; in [6] it was more than 40 µM. The IC50 in test [7] is more than 40 µM; in test [8] it was more than 40 µM; in test [9], 22.4 µM.
For the compound `Cc1cc2c(C(C)C)c(O)c(O)c(/C=N/C3C(=O)N4[C@@H]3SC(C)(C)[C@@H]4C(=O)O)c2c(O)c1-c1c(C)cc2c(C(C)C)c(O)c(O)c(/C=N/C3C(=O)N4[C@@H]3SC(C)(C)[C@@H]4C(=O)O)c2c1O` (single isomer, unassigned), the IC50 in [1], in [2], in test [3], in test [4], in test [5] and in test [6] was more than 40 µM in each case. For the same compound, the IC50 in [7], in test [8] and in [9] was more than 40 µM in each case.
`CO[C@@H](c1ccc([N+](=O)[O-])cc1)[C@H](CO)/N=C/c1c(O)c(O)c(C(C)C)c2cc(C)c(-c3c(C)cc4c(C(C)C)c(O)c(O)c(/C=N/[C@@H](CO)[C@@H](OC)c5ccc([N+](=O)[O-])cc5)c4c3O)c(O)c12`: the IC50 in test [1] was more than 40 µM; in test [2], 17.7 µM; in [3] it was more than 40 µM; in [4] it was more than 40 µM; in test [5] it was more than 40 µM; in test [6], more than 40 µM. Besides, the IC50 in test [7], in test [8] and in test [9] was more than 40 µM throughout.
Consider `COC(=O)C(/N=C/c1c(O)c(O)c(C(C)C)c2cc(C)c(-c3c(C)cc4c(C(C)C)c(O)c(O)c(/C=N/C(C(=O)OC)c5c[nH]c6ccccc56)c4c3O)c(O)c12)c1c[nH]c2ccccc12` (stereo unspecified), for which the IC50 in test [1], in [2], in test [3], in test [4], in test [5] and in test [6] was more than 40 µM in each case. Also, the IC50 in test [7], in [8] and in [9] was more than 40 µM in each case.

The IC50 is the concentration needed to halve the response being measured. Higher therefore signals weaker potency.
